ChEMBL document CHEMBL1765004 (2011)
Calls of active or inactive are those of the source. No cut-off for these calls is given here.

Key:
HCT-116 [1] = assay: Antimicrofilament activity in human HCT116 cells assessed as loss of microfilament at 0.05 uM by rhodamine-phalloidin staining; type: functional, cell-based
HCT-116 [2] = assay: Antimicrofilament activity in human HCT116 cells assessed as additional loss of microfilament at 5 uM by rhodamine-phalloidin staining; type: functional, cell-based
HCT-116 [3] = assay: Antimicrofilament activity in human HCT116 cells assessed as loss of microfilament at 0.01 uM by rhodamine-phalloidin staining; type: functional, cell-based
HCT-116 [4] = assay: Antimicrofilament activity in human HCT116 cells assessed as loss of microfilament network at 0.5 uM by rhodamine-phalloidin staining; type: functional, cell-based
HCT-116 [5] = assay: Antimicrofilament activity in human HCT116 cells assessed as loss of microfilament at 0.1 uM by rhodamine-phalloidin staining; type: functional, cell-based
HCT-116 [6] = assay: Antimicrofilament activity in human HCT116 cells assessed as additional loss of microfilament at 1 uM by rhodamine-phalloidin staining; type: functional, cell-based
HCT-116 [7] = assay: Anticancer activity against human HCT116 cells; type: functional
Outline: (§1)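 NCI-DTP 60 cell line screen; GI50 values supplied by NCI-DTP. HCT-116 GI50 for some entries determined instead by a separate group (Henry Ford Hospital). Compounds failing initial single-dose testing at 10 μM (<25% growth inhibition) were not taken to five-dose testing.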

MDA-MB-231 = assay: Anticancer activity against human MDA-MB-231 cells; type: functional; outline: as §1
NCI-H522 = assay: Anticancer activity against human NCI-H522 cells; type: functional; outline: as §1
A498 = assay: Anticancer activity against human A498 cells; type: functional; outline: as §1
IGROV-1 = assay: Anticancer activity against human IGROV1 cells; type: functional; outline: as §1
LOX IMVI = assay: Anticancer activity against human LOXIMVI cells; type: functional; outline: as §1
HCT-116 [8] = assay: Antimicrofilament activity in human HCT116 cells assessed as complete loss of microfilament network at GI50 concentration by rhodamine-phalloidin staining; type: functional, cell-based
DU-145 = assay: Anticancer activity against human DU145 cells; type: functional; outline: as §1
U-251 = assay: Anticancer activity against human U251 cells; type: functional; outline: as §1
HCT-116 [9] = assay: Antimicrofilament activity in human HCT116 cells assessed as loss of microfilament at 1 uM by rhodamine-phalloidin staining; type: functional, cell-based
HCT-116 [10] = assay: Antimicrofilament activity in human HCT116 cells assessed as loss of microfilament at 5 uM by rhodamine-phalloidin staining; type: functional, cell-based
HCT-116 [11] = assay: Antimicrofilament activity in human HCT116 cells assessed as additional loss of microfilament at 0.1 uM by rhodamine-phalloidin staining; type: functional, cell-based
HCT-116 [12] = assay: Antimicrofilament activity in human HCT116 cells assessed as total loss of microfilament network at 5 uM by rhodamine-phalloidin staining; type: functional, cell-based
HCT-116 [13] = assay: Antimicrofilament activity in human HCT116 cells assessed as complete loss of microfilament network at 0.5 uM to 5 uM by rhodamine-phalloidin staining
HCT-116 [14] = assay: Antimicrofilament activity in human HCT116 cells assessed as total loss of microfilament network at 0.5 uM by rhodamine-phalloidin staining; type: functional, cell-based
HCT-116 [15] = assay: Antimicrofilament activity in human HCT116 cells assessed as total loss of microfilament network at 1 uM by rhodamine-phalloidin staining; type: functional, cell-based
HCT-116 [16] = assay: Anticancer activity against human HCT116 cells at 10 uM; type: functional
LNCaP = assay: Growth inhibition against human LNCAP cells assessed as disruption of actin cytoskeleton; type: functional
HCT-116 [17] = assay: Cytotoxicity against human HCT116 cells assessed as time required to kill 90% of tumor cells at 0.004 uM by clonogenic assay; type: functional
Outline: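 Clonogenic assay: HCT-116 seeded at 200–20 000 cells per 60 mm dish in RPMI + 10% FBS. Drug was given at 1 mg/mL and 10-fold dilutions for 2 h or 24 h, then replaced with drug-free medium, or given continuously. After 7 days colonies were stained with methylene blue and those of ≥50 cells counted, normalized to untreated control. Repeats spanned 100–0.1% survival; endpoint was 90% kill.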

[18] = Growth inhibition against human TSU-Pr1 cells assessed as disruption of actin cytoskeleton; type: functional
PC-3 = assay: Growth inhibition against human PC3 cells assessed as disruption of actin cytoskeleton; type: functional
HCT-116 [19] = assay: Antimicrofilament activity in human HCT116 cells assessed as additional loss of microfilament network at 0.5 uM by rhodamine-phalloidin staining; type: functional, cell-based

SMILES | Activity (HCT-116 [1]) | Activity (HCT-116 [3]) | Activity (HCT-116 [4]) | Activity (HCT-116 [5]) | GI50 (HCT-116 [7]) | GI50 (MDA-MB-231) | GI50 (NCI-H522) [nM] | GI50 (A498) [nM] | GI50 (IGROV-1) [nM] | GI50 (LOX IMVI) [nM] | GI50 (DU-145) [nM] | GI50 (U-251) [nM] | other results
COC(=O)C[C@@H](NC(=O)[C@@H](Cc1c(Br)[nH]c2ccccc12)N(C)C(=O)[C@H](C)NC(=O)[C@@H](C)C/C(C)=C/[C@H](C)C[C@H](C)O)c1ccc(O)cc1 | inactive | inactive | Active | inactive | 270 nM |  |  |  |  |  |  |  | Activity (HCT-116 [2]): Active; Activity (HCT-116 [6]): Active
CCOC(=O)C[C@@H](NC(=O)[C@@H](Cc1c(Br)[nH]c2ccccc12)N(C)C(=O)[C@H](C)NC(=O)[C@@H](C)C/C(C)=C/[C@H](C)C[C@H](C)O)c1ccc(O)cc1 | inactive | inactive | Active | inactive | 280 nM | 740 nM | 40 | 440 | 170 | 160 | 3720 | 50 | Activity (HCT-116 [2]): Active; Activity (HCT-116 [6]): Active; Activity (HCT-116 [8]): Active
C/C(=C\[C@H](C)C[C@H](C)O)C[C@H](C)C(=O)N[C@@H](C)C(=O)N(C)[C@H](Cc1c(Br)[nH]c2ccccc12)C(N)=O | inactive | inactive | Active | inactive | 11100 nM | 22300 nM |  |  |  |  |  |  | Activity (HCT-116 [9]): inactive; Activity (HCT-116 [10]): inactive
C/C1=C\[C@H](C)C[C@H](C)OC(=O)C[C@H](c2ccc(O)c(O)c2)NC(=O)[C@@H](Cc2c(Br)[nH]c3ccccc23)N(C)C(=O)[C@H](C)NC(=O)[C@@H](C)C1 | Active | inactive |  |  | 70 nM | 90 nM | 60 | 10 | 30 | 7 | 80 | 40 | Activity (HCT-116 [11]): Active; Activity (HCT-116 [12]): Active; Activity (HCT-116 [13]): Active; Activity (HCT-116 [14]): Active; Activity (HCT-116 [15]): Active
C/C1=C\[C@H](C)C[C@H](C)OC(=O)/C=C(/c2ccc(O)c(O)c2)NC(=O)[C@@H](Cc2c(Br)[nH]c3ccccc23)N(C)C(=O)[C@H](C)NC(=O)[C@@H](C)C1 | inactive | inactive | Active | inactive | 3840 nM | 2320 nM |  |  |  |  |  |  | Activity (HCT-116 [9]): inactive; Activity (HCT-116 [10]): inactive
C/C(=C\[C@H](C)C[C@H](C)OC(=O)CC(=O)c1ccc(O)c(O)c1)C[C@H](C)C(=O)N[C@@H](C)C(=O)N(C)[C@H](Cc1c(Br)[nH]c2ccccc12)C(N)=O | inactive | inactive |  | inactive | inactive | inactive |  |  |  |  |  |  | inhibition at 10 µM (HCT-116 [16]): < 25%; Activity (HCT-116 [9]): inactive; Activity (HCT-116 [10]): inactive
C/C1=C\[C@H](C)C[C@H](C)OC(=O)C[C@H](c2ccc(O)cc2)NC(=O)[C@@H](Cc2c(Br)[nH]c3ccccc23)N(C)C(=O)[C@H](C)NC(=O)[C@@H](C)C1 [JASPAMIDE] | inactive | inactive |  | inactive | 40 nM | 10 nM | 30 | 30 | 20 | 10 | 30 | 70 | GI50 (LNCaP): 41000 nM; Time (HCT-116 [17]): 7 days; GI50 [18]: 170000 nM; Activity (HCT-116 [12]): Active; Activity (HCT-116 [13]): Active; Activity (HCT-116 [14]): Active; Activity (HCT-116 [15]): Active; GI50 (PC-3): 65000 nM
C=C1C[C@H](C)C(=O)N[C@@H](C)C(=O)N(C)[C@H](Cc2c(Br)[nH]c3ccccc23)C(=O)N[C@@H](c2ccc(O)cc2)CC(=O)O[C@@H](C)C[C@@H](C)C1=O [JASPLAKINOLIDE B] | inactive | inactive |  | Active | 140 nM | 40 nM |  |  |  |  |  |  | Activity (HCT-116 [2]): Active; Activity (HCT-116 [19]): Active; Activity (HCT-116 [6]): Active; Activity (HCT-116 [8]): Active
CC[C@@H]1NC(=O)[C@@H](C)C/C(C)=C/[C@H](C)C[C@H](C)OC(=O)C[C@H](c2ccc(O)cc2)NC(=O)[C@@H](Cc2c(Br)[nH]c3ccccc23)N(C)C1=O [JASPLAKINOLIDE D] |  |  |  |  | 20 nM | 20 nM | 30 | 2 | 8 | 3 | 20 | 10 | 
C/C1=C\[C@H](C)C[C@H](C)OC(=O)C[C@H](c2ccc(O)cc2)NC(=O)[C@@H](Cc2c(Br)[nH]c3ccccc23)N(C)C(=O)[C@H](C)NC(=O)CC1 [JASPLAKINOLIDE F] |  |  |  |  | 110 nM | 260 nM | 610 | 210 | 20 | 30 | 290 | 50 | 
C/C1=C\[C@H](C)C[C@H](C)OC(=O)C[C@H](c2ccc(O)cc2)NC(=O)[C@@H](Cc2c(Br)[nH]c3ccccc23)NC(=O)[C@H](C)NC(=O)[C@@H](C)C1 [JASPLAKINOLIDE M] |  |  |  |  | 130 nM | 210 nM | 200 | 170 | 30 | 20 | 250 | 60 | 
C/C1=C\[C@H](C)C[C@H](C)OC(=O)C[C@H](c2ccc(O)cc2)NC(=O)[C@@H](Cc2c[nH]c3ccccc23)N(C)C(=O)[C@H](C)NC(=O)[C@@H](C)C1 [JASPLAKINOLIDE Q] |  |  |  |  | 50 nM | 70 nM | 160 | 80 | 10 | 20 | 100 | 30 | 
C/C1=C\[C@H](C)C[C@H](C)OC(=O)C[C@H](c2ccc(O)cc2)NC(=O)[C@@H](Cc2c(Br)[nH]c3cc(Br)ccc23)N(C)C(=O)[C@H](C)NC(=O)[C@@H](C)C1 [JASPLAKINOLIDE R1] | inactive | inactive |  | inactive | 60 nM | 90 nM | 3 | 40 | 30 | 40 | 310 | 30 | Activity (HCT-116 [12]): Active; Activity (HCT-116 [13]): Active; Activity (HCT-116 [14]): Active; Activity (HCT-116 [15]): Active
C/C(=C\[C@H](C)C[C@H](C)O)C[C@H](C)C(=O)N[C@@H](C)C(=O)N(C)[C@H](Cc1c(Br)[nH]c2ccccc12)C(=O)N[C@H](CC(=O)O)c1ccc(O)cc1 [JASPLAKINOLIDE Z1] | inactive | inactive | Active | inactive | 13700 nM | 2500 nM | 120 |  | 1760 | 280 | 18800 | 600 | Activity (HCT-116 [9]): inactive; Activity (HCT-116 [10]): inactive
